Laboratory results published in ChEMBL document CHEMBL1157465, “Design, synthesis, and biological evaluation of novel 3-aryl-4-(1H-indole-3yl)-1,5-dihydro-2H-pyrrole-2-ones as vascular endothelial growth factor receptor (VEGF-R) inhibitors” (J Med Chem, 2008).

Columns and labels:
Aurora kinase A = molecular target: T1, Aurora kinase A (Homo sapiens, UniProt O14965); assay: Inhibition of human recombinant Aurora A
T1 sequence (O14965 whole entry): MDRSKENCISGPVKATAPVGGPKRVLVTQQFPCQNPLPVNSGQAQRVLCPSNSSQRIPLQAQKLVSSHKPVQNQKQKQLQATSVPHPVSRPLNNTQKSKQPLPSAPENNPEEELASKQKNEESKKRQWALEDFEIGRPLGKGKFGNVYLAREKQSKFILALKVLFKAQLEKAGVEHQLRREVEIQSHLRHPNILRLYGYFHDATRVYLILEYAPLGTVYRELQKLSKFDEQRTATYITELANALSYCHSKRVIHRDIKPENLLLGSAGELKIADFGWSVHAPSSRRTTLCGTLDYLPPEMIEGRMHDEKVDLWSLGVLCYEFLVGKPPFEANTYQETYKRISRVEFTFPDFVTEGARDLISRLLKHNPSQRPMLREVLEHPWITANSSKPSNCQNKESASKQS
Method in brief: (§1)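 Aurora-A or Aurora-B, human cDNA expressed in Sf9 cells as tagged recombinant protein, phosphorylating Tetra(LRRWSLG). Reactions used 60 mM HEPES pH 7.5, Mg2+/Mn2+ (3 mM each), 1.2 mM DTT, vanadate and 1 µM [γ-33P]ATP, ran 80 min at 30 °C and were stopped with 2% H3PO4.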

Focal adhesion kinase 1 = Focal adhesion kinase 1 (Homo sapiens, UniProt Q05397); assay: Inhibition of human recombinant FAK
[1] = molecular target: Vascular endothelial growth factor receptor 3 (Homo sapiens, UniProt P35916); assay: Inhibition of human recombinant VEGFR3
Method in brief: (§2)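 Recombinant human tyrosine kinases (EPHB4, TIE2, VEGF-R2, VEGF-R3), expressed in Sf9 insect cells as GST- or His-fusions, with poly(Glu,Tyr) 4:1 as substrate. Conditions: 1 µM [γ-33P]ATP, pH 7.5 HEPES buffer with Mg/Mn, DTT and vanadate, 30 °C for 80 min, 1% DMSO. Ten concentrations were tested and IC50 came from scintillation counting of incorporated 33P.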

[2] = molecular target: T2, Serine/threonine-protein kinase PLK4 (Homo sapiens, UniProt O00444); assay: Inhibition of human recombinant SAK
T2 sequence (O00444 whole entry): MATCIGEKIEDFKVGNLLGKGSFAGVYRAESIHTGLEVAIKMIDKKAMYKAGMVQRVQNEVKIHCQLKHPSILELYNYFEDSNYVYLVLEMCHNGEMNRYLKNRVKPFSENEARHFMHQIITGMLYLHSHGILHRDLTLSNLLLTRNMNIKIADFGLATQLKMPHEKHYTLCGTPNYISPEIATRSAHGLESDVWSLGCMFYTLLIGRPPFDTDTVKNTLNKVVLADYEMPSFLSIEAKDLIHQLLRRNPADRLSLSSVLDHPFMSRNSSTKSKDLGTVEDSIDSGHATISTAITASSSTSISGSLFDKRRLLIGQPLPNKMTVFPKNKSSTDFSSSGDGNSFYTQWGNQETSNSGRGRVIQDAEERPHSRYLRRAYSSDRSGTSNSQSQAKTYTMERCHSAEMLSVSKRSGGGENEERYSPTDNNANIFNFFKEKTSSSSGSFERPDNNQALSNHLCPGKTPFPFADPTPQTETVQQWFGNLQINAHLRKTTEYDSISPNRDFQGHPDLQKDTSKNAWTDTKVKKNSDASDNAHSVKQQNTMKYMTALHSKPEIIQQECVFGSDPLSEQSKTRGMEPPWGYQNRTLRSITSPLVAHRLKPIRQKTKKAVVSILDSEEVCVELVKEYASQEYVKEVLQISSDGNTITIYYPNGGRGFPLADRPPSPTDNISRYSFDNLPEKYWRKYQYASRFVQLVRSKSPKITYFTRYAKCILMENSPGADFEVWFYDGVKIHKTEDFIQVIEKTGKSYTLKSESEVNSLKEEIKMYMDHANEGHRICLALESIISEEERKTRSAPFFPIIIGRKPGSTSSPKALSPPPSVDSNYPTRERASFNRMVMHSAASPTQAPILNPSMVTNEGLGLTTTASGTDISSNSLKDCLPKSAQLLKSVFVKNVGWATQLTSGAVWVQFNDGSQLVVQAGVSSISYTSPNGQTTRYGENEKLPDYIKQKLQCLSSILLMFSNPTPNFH
Method in brief: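 Human kinase expressed from cDNA in Sf9 cells (baculovirus) as GST- or His-tagged protein, affinity-purified. 10 compound concentrations, 1% DMSO final, 30 °C for 80 min. Stopped with H₃PO₄, 33P incorporation counted, IC50 derived.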

[3] = molecular target: Proto-oncogene tyrosine-protein kinase Src (Homo sapiens, UniProt P12931); assay: Inhibition of human recombinant SRC
Method in brief: (§3)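 Human kinases expressed in Sf9 cells via baculovirus as GST or His fusions and affinity purified. 33PanQinase assay in 60 mM HEPES-NaOH pH 7.5, 3 mM MgCl2, 3 mM MnCl2, 3 µM orthovanadate, 1.2 mM DTT, 1 µM [γ-33P]ATP, 1% DMSO; 30 °C, 80 min. Substrates: poly(Glu,Tyr) 4:1 for ERBB2, IGF1-R and SRC; poly(Ala,Glu,Lys,Tyr) 6:2:5:1 for FLT3. IC50 from 10 concentrations by scintillation counting.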

Angiopoietin-1 receptor = Angiopoietin-1 receptor (Homo sapiens, UniProt Q02763); assay: Inhibition of human recombinant TIE2; method in brief: as §2
[4] = molecular target: Vascular endothelial growth factor receptor 2 (Homo sapiens, UniProt P35968); assay: Inhibition of human recombinant VEGFR2; method in brief: as §2
Insulin receptor = Insulin receptor (Homo sapiens, UniProt P06213); assay: Inhibition of human recombinant INS-R
Homo sapiens = organism: Homo sapiens; assay: Antiangiogenic activity in VEGF-induced HLMEC assessed as sprouts per bead at 1.3 uM after 24 hrs by sprouting assay; format: functional
Method in brief: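 HLMEC seeded on cytodex-3 microcarrier beads and embedded in 3D fibrinogen gel with 20 ng/mL VEGF plus compound at a final 1.3 or 2.6 µM (from 1 mM DMSO stock). Gel polymerised with 0.65 U/mL thrombin and overlaid with MCDB131, 5% FCS, 5% human serum and 200 U/mL Trasylol. Negative control: gel without growth factors. After 24 h, fixed in 1% PFA; sprouts per 50 beads counted microscopically. Triplicates per condition, n = 9 experiments.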

[5] = molecular target: Receptor tyrosine-protein kinase erbB-2 (Homo sapiens, UniProt P04626); assay: Inhibition of human recombinant ERBB2; method in brief: as §3
[6] = molecular target: Cyclin-dependent kinase 4/cyclin D1 (Homo sapiens, UniProt P11802); assay: Inhibition of human recombinant CDK4/cyclin D1; format: protein-complex assay
Method in brief: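 CDK4/CycD1 (human, baculovirus/Sf9, affinity-purified) with Rb-CTF as substrate. The radiometric FlashPlate assay held 1 µM [γ-33P]ATP in HEPES-NaOH pH 7.5 with 3 mM MgCl2 and 3 mM MnCl2.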

[7] = molecular target: Cyclin-dependent kinase 2 (Homo sapiens, UniProt P24941); assay: Inhibition of human recombinant CDK2/cyclin A
Method in brief: (§4)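 Human kinases expressed in Sf9 cells by baculovirus as GST or His fusions and affinity purified. Radiometric 33PanQinase assay: 60 mM HEPES-NaOH pH 7.5, 3 mM MgCl2, 3 mM MnCl2, 3 µM orthovanadate, 1.2 mM DTT, 1 µM [γ-33P]ATP, 50-400 ng enzyme, 1% DMSO; 30 °C, 80 min. Substrates: B-Raf-VE, MEK1 KM; CDK2/CycA, histone H1; CK2-A1, casein; COT, autophosphorylation. IC50 from 10 concentrations; 33Pi incorporation by scintillation.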

Aurora kinase B = Aurora kinase B (Homo sapiens, UniProt Q96GD4); assay: Inhibition of human recombinant Aurora B; method in brief: as §1
[8] = molecular target: Mitogen-activated protein kinase kinase kinase 8 (Homo sapiens, UniProt P41279); assay: Inhibition of human recombinant COT; method in brief: as §4
[9] = molecular target: T3, NUAK family SNF1-like kinase 1 (Homo sapiens, UniProt O60285); assay: Inhibition of human recombinant ARK5
T3 sequence (O60285 whole entry): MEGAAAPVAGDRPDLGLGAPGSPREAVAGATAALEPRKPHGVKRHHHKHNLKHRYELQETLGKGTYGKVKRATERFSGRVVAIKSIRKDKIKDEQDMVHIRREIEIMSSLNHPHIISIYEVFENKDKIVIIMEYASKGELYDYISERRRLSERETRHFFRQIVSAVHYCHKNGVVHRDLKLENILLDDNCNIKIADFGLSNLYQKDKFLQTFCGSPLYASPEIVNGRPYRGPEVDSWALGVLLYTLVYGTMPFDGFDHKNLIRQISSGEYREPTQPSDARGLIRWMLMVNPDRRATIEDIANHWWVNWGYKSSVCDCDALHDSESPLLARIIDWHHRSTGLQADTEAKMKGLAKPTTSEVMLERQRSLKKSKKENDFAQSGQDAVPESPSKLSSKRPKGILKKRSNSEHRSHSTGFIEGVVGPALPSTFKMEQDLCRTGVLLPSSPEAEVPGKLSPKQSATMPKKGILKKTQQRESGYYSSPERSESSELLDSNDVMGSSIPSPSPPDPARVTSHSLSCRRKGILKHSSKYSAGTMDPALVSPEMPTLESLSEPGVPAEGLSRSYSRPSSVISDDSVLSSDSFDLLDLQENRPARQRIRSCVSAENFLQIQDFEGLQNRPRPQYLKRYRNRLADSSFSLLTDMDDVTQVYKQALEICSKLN
Method in brief: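 Human ARK5 made in Sf9 cells by baculovirus (GST- or His-tagged, affinity-purified) and read by autophosphorylation in a 33PanQinase radiometric assay. Buffer: 60 mM HEPES-NaOH pH 7.5, 3 mM MgCl2, 3 mM MnCl2, 3 µM orthovanadate, 1.2 mM DTT, PEG20000 and 1 µM [γ-33P]ATP.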

[10] = molecular target: T4, Receptor-type tyrosine-protein kinase FLT3 (Homo sapiens, UniProt P36888); assay: Inhibition of human recombinant FLT3; method in brief: as §3
T4 sequence (P36888 whole entry): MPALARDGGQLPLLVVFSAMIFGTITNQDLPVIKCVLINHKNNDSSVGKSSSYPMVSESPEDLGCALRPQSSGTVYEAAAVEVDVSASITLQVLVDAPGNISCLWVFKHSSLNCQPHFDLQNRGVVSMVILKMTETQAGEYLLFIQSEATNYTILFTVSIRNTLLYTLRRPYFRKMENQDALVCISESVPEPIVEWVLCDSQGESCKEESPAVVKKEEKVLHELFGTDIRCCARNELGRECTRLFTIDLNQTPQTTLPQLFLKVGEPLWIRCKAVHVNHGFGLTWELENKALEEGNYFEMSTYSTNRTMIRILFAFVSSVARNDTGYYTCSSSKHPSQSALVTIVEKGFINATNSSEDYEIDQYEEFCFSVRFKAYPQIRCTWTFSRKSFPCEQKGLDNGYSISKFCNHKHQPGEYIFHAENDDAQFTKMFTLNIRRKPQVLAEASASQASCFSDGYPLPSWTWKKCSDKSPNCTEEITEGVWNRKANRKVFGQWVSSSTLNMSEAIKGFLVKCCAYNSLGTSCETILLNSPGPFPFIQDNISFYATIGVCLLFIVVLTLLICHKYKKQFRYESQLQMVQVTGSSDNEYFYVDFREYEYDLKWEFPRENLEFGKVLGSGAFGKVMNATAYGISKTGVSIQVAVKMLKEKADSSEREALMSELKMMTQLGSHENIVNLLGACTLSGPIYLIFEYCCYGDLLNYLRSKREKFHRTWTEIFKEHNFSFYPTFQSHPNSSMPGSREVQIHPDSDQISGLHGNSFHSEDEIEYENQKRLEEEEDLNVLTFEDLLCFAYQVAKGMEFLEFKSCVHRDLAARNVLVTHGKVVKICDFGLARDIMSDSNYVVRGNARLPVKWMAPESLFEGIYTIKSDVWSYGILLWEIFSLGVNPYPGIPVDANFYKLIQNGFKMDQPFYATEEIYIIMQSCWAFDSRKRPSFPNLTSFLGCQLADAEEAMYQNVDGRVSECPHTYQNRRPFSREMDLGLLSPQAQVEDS

Sequence of Focal adhesion kinase 1 (Q05397 whole entry): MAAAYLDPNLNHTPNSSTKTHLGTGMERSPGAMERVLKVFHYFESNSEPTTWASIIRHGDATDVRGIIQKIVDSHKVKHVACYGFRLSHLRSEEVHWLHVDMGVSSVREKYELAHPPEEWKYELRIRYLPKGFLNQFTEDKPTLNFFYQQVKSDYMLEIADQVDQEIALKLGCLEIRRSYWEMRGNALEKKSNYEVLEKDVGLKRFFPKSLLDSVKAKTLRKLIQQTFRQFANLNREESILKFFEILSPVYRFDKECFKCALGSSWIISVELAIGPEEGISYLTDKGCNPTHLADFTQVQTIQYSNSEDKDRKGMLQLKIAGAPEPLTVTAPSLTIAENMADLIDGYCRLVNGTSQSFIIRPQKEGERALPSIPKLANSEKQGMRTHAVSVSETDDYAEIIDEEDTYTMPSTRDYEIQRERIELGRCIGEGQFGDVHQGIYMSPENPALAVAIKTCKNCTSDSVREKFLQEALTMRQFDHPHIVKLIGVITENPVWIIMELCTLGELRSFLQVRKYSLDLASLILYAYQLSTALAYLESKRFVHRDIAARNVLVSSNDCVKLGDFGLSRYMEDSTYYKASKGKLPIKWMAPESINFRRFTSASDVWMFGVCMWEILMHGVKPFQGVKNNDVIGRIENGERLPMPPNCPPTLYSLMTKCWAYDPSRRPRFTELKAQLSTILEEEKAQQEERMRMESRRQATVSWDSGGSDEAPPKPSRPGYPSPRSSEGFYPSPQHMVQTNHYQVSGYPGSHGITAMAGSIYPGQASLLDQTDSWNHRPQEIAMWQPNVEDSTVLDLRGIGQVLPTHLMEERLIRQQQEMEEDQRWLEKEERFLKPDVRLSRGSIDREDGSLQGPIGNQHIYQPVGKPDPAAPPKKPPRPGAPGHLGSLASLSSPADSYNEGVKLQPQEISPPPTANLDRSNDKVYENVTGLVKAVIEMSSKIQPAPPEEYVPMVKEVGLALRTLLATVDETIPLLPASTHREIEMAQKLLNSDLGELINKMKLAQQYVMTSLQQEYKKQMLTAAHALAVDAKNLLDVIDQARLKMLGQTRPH
Sequence of Proto-oncogene tyrosine-protein kinase Src (P12931 2-536 limits assumed): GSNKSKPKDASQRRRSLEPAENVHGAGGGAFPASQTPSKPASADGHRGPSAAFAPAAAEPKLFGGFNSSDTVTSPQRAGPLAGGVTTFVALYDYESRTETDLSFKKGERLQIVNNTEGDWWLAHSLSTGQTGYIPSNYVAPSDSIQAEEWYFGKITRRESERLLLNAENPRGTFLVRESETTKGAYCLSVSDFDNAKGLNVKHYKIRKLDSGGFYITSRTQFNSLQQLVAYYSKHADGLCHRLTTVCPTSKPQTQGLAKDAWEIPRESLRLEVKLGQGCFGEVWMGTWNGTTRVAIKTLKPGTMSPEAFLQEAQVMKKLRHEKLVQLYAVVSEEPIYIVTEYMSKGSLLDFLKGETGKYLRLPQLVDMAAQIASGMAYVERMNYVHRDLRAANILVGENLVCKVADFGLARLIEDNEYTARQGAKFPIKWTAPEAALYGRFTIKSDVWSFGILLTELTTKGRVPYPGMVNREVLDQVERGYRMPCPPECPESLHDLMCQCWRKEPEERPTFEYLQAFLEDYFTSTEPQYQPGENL
Sequence of Vascular endothelial growth factor receptor 2 (P35968 whole entry): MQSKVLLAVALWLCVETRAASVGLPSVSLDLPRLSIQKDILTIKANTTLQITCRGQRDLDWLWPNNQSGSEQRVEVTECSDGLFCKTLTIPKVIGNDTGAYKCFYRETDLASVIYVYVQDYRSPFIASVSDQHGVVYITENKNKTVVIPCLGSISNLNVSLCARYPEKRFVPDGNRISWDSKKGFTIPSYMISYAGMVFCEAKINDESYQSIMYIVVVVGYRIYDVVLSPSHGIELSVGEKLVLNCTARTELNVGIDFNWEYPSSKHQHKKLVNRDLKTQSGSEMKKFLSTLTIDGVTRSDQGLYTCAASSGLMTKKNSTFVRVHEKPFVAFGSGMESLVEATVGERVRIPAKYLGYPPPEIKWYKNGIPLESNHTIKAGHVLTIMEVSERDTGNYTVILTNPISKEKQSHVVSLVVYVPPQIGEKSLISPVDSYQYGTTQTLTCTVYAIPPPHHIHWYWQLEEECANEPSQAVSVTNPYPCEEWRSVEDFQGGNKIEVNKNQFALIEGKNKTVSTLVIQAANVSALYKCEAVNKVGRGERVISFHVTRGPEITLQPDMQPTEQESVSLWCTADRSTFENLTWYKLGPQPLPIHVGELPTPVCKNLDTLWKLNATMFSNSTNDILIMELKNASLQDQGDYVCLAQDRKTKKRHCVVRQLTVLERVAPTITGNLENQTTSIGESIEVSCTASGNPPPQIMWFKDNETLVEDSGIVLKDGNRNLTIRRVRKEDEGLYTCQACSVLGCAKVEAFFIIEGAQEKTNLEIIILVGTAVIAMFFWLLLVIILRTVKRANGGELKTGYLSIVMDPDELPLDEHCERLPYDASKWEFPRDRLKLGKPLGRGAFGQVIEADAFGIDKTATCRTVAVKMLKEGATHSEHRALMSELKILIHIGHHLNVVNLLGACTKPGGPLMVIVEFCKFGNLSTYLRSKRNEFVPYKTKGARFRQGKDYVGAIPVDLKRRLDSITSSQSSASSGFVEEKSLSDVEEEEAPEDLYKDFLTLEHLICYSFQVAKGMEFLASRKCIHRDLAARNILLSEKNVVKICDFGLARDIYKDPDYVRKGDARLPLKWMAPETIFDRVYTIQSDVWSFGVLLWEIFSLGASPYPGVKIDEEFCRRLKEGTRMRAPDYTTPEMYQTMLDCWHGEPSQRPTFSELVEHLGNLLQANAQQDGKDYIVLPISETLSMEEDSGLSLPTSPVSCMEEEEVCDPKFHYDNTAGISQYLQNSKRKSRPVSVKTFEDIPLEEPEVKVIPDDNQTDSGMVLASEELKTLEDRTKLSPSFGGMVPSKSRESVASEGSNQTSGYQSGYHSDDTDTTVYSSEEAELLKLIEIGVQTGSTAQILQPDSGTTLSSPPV
Sequence of Vascular endothelial growth factor receptor 3 (P35916 whole entry, the tested form may be a part): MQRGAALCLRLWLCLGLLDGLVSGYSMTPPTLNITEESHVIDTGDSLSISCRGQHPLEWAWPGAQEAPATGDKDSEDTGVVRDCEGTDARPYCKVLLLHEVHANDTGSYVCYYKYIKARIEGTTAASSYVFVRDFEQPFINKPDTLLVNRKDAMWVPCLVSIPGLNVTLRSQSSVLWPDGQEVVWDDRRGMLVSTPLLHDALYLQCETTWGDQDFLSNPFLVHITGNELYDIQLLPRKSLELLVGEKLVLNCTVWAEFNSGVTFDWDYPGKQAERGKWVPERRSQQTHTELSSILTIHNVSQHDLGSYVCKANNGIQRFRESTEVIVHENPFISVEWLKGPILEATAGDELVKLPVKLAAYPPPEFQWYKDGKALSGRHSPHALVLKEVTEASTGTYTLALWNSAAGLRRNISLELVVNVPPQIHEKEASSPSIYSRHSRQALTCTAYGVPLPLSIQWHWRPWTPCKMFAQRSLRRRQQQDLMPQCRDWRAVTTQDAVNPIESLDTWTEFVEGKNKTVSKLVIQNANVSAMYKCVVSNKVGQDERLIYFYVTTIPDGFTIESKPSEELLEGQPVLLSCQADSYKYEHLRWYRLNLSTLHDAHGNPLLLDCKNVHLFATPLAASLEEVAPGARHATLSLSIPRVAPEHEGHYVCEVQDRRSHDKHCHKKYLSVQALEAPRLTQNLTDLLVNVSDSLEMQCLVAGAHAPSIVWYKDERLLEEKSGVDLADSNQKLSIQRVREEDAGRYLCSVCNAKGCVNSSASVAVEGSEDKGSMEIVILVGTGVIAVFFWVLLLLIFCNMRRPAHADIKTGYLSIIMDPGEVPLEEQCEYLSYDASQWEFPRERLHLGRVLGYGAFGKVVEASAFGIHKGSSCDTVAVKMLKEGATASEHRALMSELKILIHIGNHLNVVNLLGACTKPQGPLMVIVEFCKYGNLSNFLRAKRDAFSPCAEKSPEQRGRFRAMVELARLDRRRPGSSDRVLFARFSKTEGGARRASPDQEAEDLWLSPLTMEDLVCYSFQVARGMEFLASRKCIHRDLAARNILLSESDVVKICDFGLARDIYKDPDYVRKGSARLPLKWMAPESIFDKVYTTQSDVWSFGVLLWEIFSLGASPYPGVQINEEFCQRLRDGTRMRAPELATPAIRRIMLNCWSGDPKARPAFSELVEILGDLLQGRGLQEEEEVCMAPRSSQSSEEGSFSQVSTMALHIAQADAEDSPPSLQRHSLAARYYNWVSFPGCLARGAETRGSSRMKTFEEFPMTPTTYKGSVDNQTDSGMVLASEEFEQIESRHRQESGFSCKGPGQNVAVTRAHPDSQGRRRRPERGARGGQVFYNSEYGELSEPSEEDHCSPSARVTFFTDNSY
Sequence of Cyclin-dependent kinase 4/cyclin D1 (P11802 whole entry): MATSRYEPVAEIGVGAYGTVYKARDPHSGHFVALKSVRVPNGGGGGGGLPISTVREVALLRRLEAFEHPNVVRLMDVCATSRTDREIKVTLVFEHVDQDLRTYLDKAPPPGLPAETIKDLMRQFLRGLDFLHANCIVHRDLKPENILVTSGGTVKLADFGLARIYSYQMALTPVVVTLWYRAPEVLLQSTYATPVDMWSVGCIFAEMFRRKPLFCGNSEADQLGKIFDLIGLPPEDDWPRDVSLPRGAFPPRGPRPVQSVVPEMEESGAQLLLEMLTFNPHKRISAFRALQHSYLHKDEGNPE
Sequence of Cyclin-dependent kinase 4/cyclin D1 (P24385 whole entry, further chain): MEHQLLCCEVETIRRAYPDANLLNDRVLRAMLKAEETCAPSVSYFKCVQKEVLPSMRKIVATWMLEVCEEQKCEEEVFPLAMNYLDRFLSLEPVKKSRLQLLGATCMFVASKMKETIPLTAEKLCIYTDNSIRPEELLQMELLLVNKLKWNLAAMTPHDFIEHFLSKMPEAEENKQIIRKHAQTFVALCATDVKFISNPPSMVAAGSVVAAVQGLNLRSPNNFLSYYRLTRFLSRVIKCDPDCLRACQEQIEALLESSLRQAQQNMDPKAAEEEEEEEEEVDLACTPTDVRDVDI

| SMILES | IC50 (Aurora kinase A) [µM] | IC50 (Focal adhesion kinase 1) [µM] | IC50 [1] [µM] | IC50 [2] [µM] | IC50 [3] [µM] | IC50 (Angiopoietin-1 receptor) [µM] | IC50 [4] [µM] | IC50 (Insulin receptor) [µM] | inhibition (Homo sapiens) [%] | IC50 [5] [µM] | IC50 [6] [µM] | IC50 [7] [µM] | IC50 (Aurora kinase B) [µM] | IC50 [8] [µM] | IC50 [9] [µM] | IC50 [10] [µM] |
| --- | --- | --- | --- | --- | --- | --- | --- | --- | --- | --- | --- | --- | --- | --- | --- | --- |
| CCOCn1cc(C2=C(c3cc(OC)c(OC)c(OC)c3)C(=O)NC2)c2ccccc21 | 29 | 28 | 3.6 | 35 | 40 | 24 | 5.3 |  |  |  |  |  |  |  |  |  |
| COc1cc(C2=C(c3cn(COc4ccccc4)c4ccccc34)CNC2=O)cc(OC)c1OC | 6.5 | 43 | 2.5 | 9 |  | 1.7 | 1.5 | 44 | 41 | 37 | 44 | 20 | 20 | 40 |  |  |
| COc1ccc(C2=C(c3cn(C)c4ccccc34)C(=O)NC2)cc1 |  |  | 18 | 46 | 39 | 48 | 31 |  |  |  |  |  |  |  | 3.6 | 14 |
| COc1cc(C2=C(c3c[nH]c4ccccc34)C(O)NC2=O)cc(OC)c1OC (configuration not stated) |  |  | 3.4 |  |  |  | 5.9 |  |  |  |  |  |  |  |  | 44 |
| COc1cc(C2=C(c3cn(COC(C)C)c4ccccc34)CNC2=O)cc(OC)c1OC | 33 | 27 | 5.3 | 44 | 29 | 11 | 5.2 |  |  |  |  |  |  |  |  |  |
| COc1cc(C2=C(c3cn(CC4COC(C)(C)O4)c4ccccc34)CNC2=O)cc(OC)c1OC (configuration not stated) |  |  | 3.2 | 23 |  | 31 | 8 |  |  |  |  |  |  |  |  |  |
| COCn1cc(C2=C(c3cc(OC)c(OC)c(OC)c3)C(=O)NC2)c2ccccc21 |  | 35 | 3.2 |  |  | 25 | 2.3 |  | 42 |  |  |  |  |  |  | 25 |
